The subject of data set [1] is NCI-H1299. Nature of the data set: Antiproliferative activity against human NCI-H1299 cells assessed as reduction in cell viability at 30 uM incubated for 48 hrs by MTT assay relative to control. It counts as functional. Put shortly: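 H1299 cells seeded at 5,000 per well, exposed in hexads to compound at 30 µM or DMSO (<0.5% v/v) for 48 h. MTT then added for 4 h and absorbance read at 570 nm. Conditions run in triplicate, quadruplicate or hexad, experiment repeated at least once; mean ± standard deviation.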
For orientation: Tetrazolium dyes change colour on reduction, which living cells bring about.

Data set [2] can be described thus: Stability in human serum assessed as reduction in A549 cell viability at 30 uM measured upto 12 hrs by resazurin assay. It counts as cell-free. Put shortly:
(§1)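 Compound at 30 µM preincubated at 37 °C in DMEM with 10% FBS and 1% Pen/Strep for 0, 1, 2, 4, 6, 9, 12, 24, 48 and 72 h. This medium then applied for 24 h to 5 x 10^3 A549 cells (grown overnight, washed twice with PBS). Resazurin added for 30 min, fluorescence Ex 560/Em 590, normalized to DMSO mock.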

Data set [3] can be described thus: Inhibition of glucose uptake in human NCI-H1299 cells at 30 uM incubated for 10 mins followed by […][3H]2-deoxyglucose and glucose addition and measured after 30 mins by scintillation counting method relative to control. The class given is functional. Conditions: NCI-H1299, 10 min. Put shortly:
(§2)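 H1299 cells held 2 h in serum-free medium, then 30 min in KRP buffer. Treated ±30 µM compound for 10 min, then 37 MBq/L [3H]2-deoxyglucose plus 1 mmol/L glucose in KRP for 30 min uptake. Washed twice with ice-cold PBS, lysed in NaOH, radioactivity by scintillation counting. Replicates triplicate to hexad, repeated at least once; mean ± standard deviation.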

Data set [4] has as its system A549. Nature of the data set: Antitumor activity in human A549 cells xenografted in NU/J mouse assessed as reduction in tumor volume at 10 mg/kg, ip administered for 10 weeks and measured for every 7 day relative to control. More on the design: scale not given: the % may be the effect or the level left. It counts as functional.
The nature of data set [5]: Stability in human serum assessed as compound remaining incubated for 1 hr. It counts as ADME, cell-free. As to conditions: read-out: Stabilty.
Data set [6] concerns NCI-H1299. Nature of the data set: Antiproliferative activity against human NCI-H1299 cells assessed as reduction in cell viability incubated for 48 hrs by MTT assay. It counts as functional, cell-based. As to conditions: NCI-H1299, 48 h.
Data set [7] can be described thus: Inhibition of glucose uptake in human NCI-H1299 cells incubated for 10 mins followed by […][3H]2-deoxyglucose and glucose addition and measured after 30 mins by scintillation counting method. It counts as functional, cell-based. Put shortly: as §2
The nature of data set [8]: Stability in human serum assessed as reduction in A549 cell viability at 30 uM measured upto 72 hrs by resazurin assay. It counts as cell-free. In short, it runs like this:
as §1
A general note: The colour change of resazurin is a common sign of viable cells or microbes.

Results on 33 compounds are retold here after ChEMBL document CHEMBL4725302, “Isosteres of ester derived glucose uptake inhibitors” (Bioorg Med Chem Lett, 2020).

For orientation: inhibition means the drop in the measured response relative to a control, in per cent. On to `O=C(Oc1cccc(F)c1OC(=O)c1cccc(O)c1)c1cccc(O)c1`, for which the results for the inhibition at 30 µM in data set [1] and in data set [3] were 56.9% and 92.8%, respectively. The Stabilty entry in data set [2] is reported as “Unstable”. Moreover, the Activity in data set [4] was found to be 70%. For the same compound, the remaining at 1 h in data set [5] worked out at 25%.

`Cc1ccc(C(=O)Nc2ccc(Cl)cc2NC(=O)c2ccc(C)c(O)c2)cc1O`: the values for the inhibition at 30 µM in data set [1] and in data set [3] were 55% and 84.8%, respectively.

With `O=C(Nc1ccc(Cl)cc1NC(=O)c1cc(O)ccc1Cl)c1cc(O)ccc1Cl`, the results for the inhibition at 30 µM in data set [1] and in data set [3] were 45.3% and 89.9%, respectively.

In the case of `O=C(Nc1ccc(Cl)cc1NC(=O)c1ccc(Br)c(O)c1)c1ccc(Br)c(O)c1`, the values for the inhibition at 30 µM in data set [1] and in data set [3] were 54.6% and 97.3%, respectively.

Turning to `Cc1ccc(O)cc1CNc1ccc(Cl)cc1NCc1cc(O)ccc1C`, the inhibition at 30 µM in data set [1] came out at 46.3%; in data set [3] it was 82.9%.

With `Oc1cc(CNc2ccc(Cl)cc2NCc2ccc(Cl)c(O)c2)ccc1Cl`, the values for the inhibition at 30 µM in data set [1] and in data set [3] were 70.9% and 52.4%, respectively.

For the compound `O=C(Nc1ccc(Cl)cc1NC(=O)c1ccc(Cl)c(O)c1)c1ccc(Cl)c(O)c1`, the figures for the inhibition at 30 µM in data set [1] and in data set [3] were 19% and 85.2%, respectively.

`O=C(Nc1ccc(Cl)cc1NC(=O)c1ccc(F)c(O)c1)c1ccc(F)c(O)c1`: the inhibition at 30 µM in data set [1] came out at 25.7%; in data set [3], 47.8%.

Take `Oc1cccc(SCc2cccc(F)c2CSc2cccc(O)c2)c1`: the figures for the inhibition at 30 µM in data set [1] and in data set [3] were -2% and 98.1%, respectively.

For the compound `Oc1cccc(CNc2ccc(F)cc2NCc2cccc(O)c2)c1`, the figures for the inhibition at 30 µM in data set [1] and in data set [3] were 37.7% and 39.2%, respectively.

In the case of `O=C(Nc1ccc(Cl)cc1NC(=O)c1cc(O)cc(Cl)c1)c1cc(O)cc(Cl)c1`, the inhibition at 30 µM in data set [1] stood at 61.3%; in data set [3], 60.6%.

In the case of `Oc1cc(Cl)cc(CNc2ccc(Cl)cc2NCc2cc(O)cc(Cl)c2)c1`, the results for the inhibition at 30 µM in data set [1] and in data set [3] were 47.6% and 81.7%, respectively.

For `O=C(Nc1ccc(Cl)cc1NC(=O)c1cccc(O)c1)c1cccc(O)c1`, the inhibition at 30 µM was found to be 5.9% in data set [1] and 83.7% in data set [3].

On to `Cc1ccc(O)cc1C(=O)Nc1ccc(Cl)cc1NC(=O)c1cc(O)ccc1C`, for which the inhibition at 30 µM in data set [1] and in data set [3] was 21% each time.

Regarding `Oc1cccc(OCc2cccc(F)c2COc2cccc(O)c2)c1`, the inhibition at 30 µM in data set [1] was -1.4%; in data set [3] it was 89.5%.

Take `Oc1cccc(COc2cccc(F)c2OCc2cccc(O)c2)c1`: the inhibition at 30 µM in data set [1] stood at 10.6%; in data set [3], 92.6%.

For `[O-][S+](Cc1cccc(F)c1C[S+]([O-])c1cccc(O)c1)c1cccc(O)c1` (configuration not stated), the inhibition at 30 µM in data set [1] was determined as 0.2%; in data set [3], 17.2%.

The term IC50 denotes the concentration at which inhibition is half-maximal. `Cc1ccc(CNc2ccc(Cl)cc2NCc2ccc(C)c(O)c2)cc1O`: the results for the inhibition at 30 µM in data set [1] and in data set [3] were 77.5% and 93.7%, respectively. The IC50 in data set [6] turned out to be 7 µM; in data set [7] it was 1.9 µM. The Stabilty result in data set [8] is “Stable”.

Regarding `O=S(=O)(Cc1cccc(F)c1CS(=O)(=O)c1cccc(O)c1)c1cccc(O)c1`, the inhibition at 30 µM in data set [1] was found to be 11.8%; in data set [3], 61.4%.

On to `Oc1cccc(CNc2ccc(Cl)cc2NCc2cccc(O)c2)c1`, for which the values for the inhibition at 30 µM in data set [1] and in data set [3] were 56.6% and 52.2%, respectively.

Turning to `O=C(Nc1ccc(F)cc1NC(=O)c1cccc(O)c1)c1cccc(O)c1`, the figures for the inhibition at 30 µM in data set [1] and in data set [3] were 5.7% and 89.7%, respectively.

In the case of `COc1ccc(C(=O)Nc2ccc(Cl)cc2NC(=O)c2ccc(OC)c(O)c2)cc1O`, the inhibition at 30 µM in data set [1] was 26%; in data set [3], 39.5%.

For `Oc1cccc(CNc2cccc(F)c2NCc2cccc(O)c2)c1`, the results for the inhibition at 30 µM in data set [1] and in data set [3] were 5% and 54.8%, respectively.

`Cc1cc(O)cc(C(=O)Nc2ccc(Cl)cc2NC(=O)c2cc(C)cc(O)c2)c1`: the inhibition at 30 µM amounted to 84.7% in data set [1] and 61.4% in data set [3].

`O=C(Nc1cccc(F)c1NC(=O)c1cccc(O)c1)c1cccc(O)c1`: the inhibition at 30 µM was determined as 33.4% in data set [1] and 20% in data set [3].

`Oc1cc(CNc2ccc(Cl)cc2NCc2ccc(Br)c(O)c2)ccc1Br`: the inhibition at 30 µM in data set [1] was 74.1%; in data set [3], 69.1%.

As for `Cc1cc(O)cc(CNc2ccc(Cl)cc2NCc2cc(C)cc(O)c2)c1`, the inhibition at 30 µM in data set [1] worked out at 60.4%; in data set [3], 75%.

On to `COc1ccc(CNc2ccc(Cl)cc2NCc2ccc(OC)c(O)c2)cc1O`, for which the results for the inhibition at 30 µM in data set [1] and in data set [3] were 22% and 42.2%, respectively.

Turning to `Oc1cc(CNc2ccc(Cl)cc2NCc2ccc(F)c(O)c2)ccc1F`, the inhibition at 30 µM in data set [1] came to 22.1%; in data set [3], 24.1%.

With `O=C(Oc1cccc(O)c1)c1cccc(F)c1C(=O)Oc1cccc(O)c1`, the inhibition at 30 µM in data set [1] is 15.3%; in data set [3] it was 78.2%.

For the compound `Oc1cccc(COc2ccc(Cl)cc2OCc2cccc(O)c2)c1`, the values for the inhibition at 30 µM in data set [1] and in data set [3] were 14.3% and 91.2%, respectively.

As to `Oc1ccc(Cl)c(CNc2ccc(Cl)cc2NCc2cc(O)ccc2Cl)c1`, the inhibition at 30 µM in data set [1] was found to be 70.8%; in data set [3], 80.7%.

For the compound `Oc1cccc(CCc2cccc(F)c2CCc2cccc(O)c2)c1`, the inhibition at 30 µM in data set [1] is -22.7%; in data set [3], 60.7%.
